Results from ChEMBL document CHEMBL3352052, “Bioactive metabolites from Chaetomium aureum: structure elucidation and inhibition of the Hsp90 machine chaperoning activity” (Bioorg Med Chem, 2015).
The source made the active and inactive calls. The rule behind the calls is not given here.

How the values were obtained:
Oryctolagus cuniculus = organism: Oryctolagus cuniculus; experiment: Inhibition of Hsp90 chaperoning activity in rabbit reticulocyte lysate assessed as progesterone receptor hormone binding activity by liquid scintillation counting analysis
Procedure, shortened: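 Purified PR was bound to PR22 antibody-protein A-sepharose beads and mildly heat-denatured. Then 0.1 μM [3H]-progesterone was added for 3 h on ice, beads washed three times, and bound hormone counted by liquid scintillation.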

MDA-MB-231 [1] = experiment: Cytotoxicity against human MDA-MB-231 cells assessed as cell survival at 10 to 20 uM after 48 hrs by MTS assay; type: functional, cell-based
LNCaP [2] = experiment: Cytotoxicity against human LNCAP cells assessed as cell survival at 10 to 20 uM after 48 hrs by MTS assay; type: functional, cell-based
Hs-578T [3] = experiment: Cytotoxicity against human Hs578T cells assessed as cell survival at 10 to 20 uM after 48 hrs by MTS assay; type: functional, cell-based
LNCaP [4] = experiment: Cytotoxicity against human LNCAP cells assessed as cell survival at 10 to 20 uM by MTS assay; type: functional, cell-based
HeLa = experiment: Cytotoxicity against human HeLa cells assessed as cell survival at 10 to 20 uM by MTS assay; type: functional, cell-based
MDA-MB-231 [5] = experiment: Cytotoxicity against human MDA-MB-231 cells assessed as cell survival at 10 to 20 uM by MTS assay; type: functional, cell-based
Hs-578T [6] = experiment: Induction of glucocorticoid receptor degradation in human Hs578T cells at 10 to 20 uM by Western blot analysis; type: functional, cell-based
Procedure, shortened: (§1)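 Hs578T cells seeded in 6-well plates, treated the next day for 48 h, with medium and drug at the same concentration replaced every 24 h. Cells were harvested at 48 h and lysed, and 10 μg protein lysate was analysed by Western blot with specific antibodies, including rabbit anti-total GR.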

Hs-578T [7] = experiment: Cytotoxicity against human Hs578T cells assessed as cell survival at 10 to 20 uM by MTS assay; type: functional, cell-based
Hs-578T [8] = experiment: Induction of Hsp40 degradation in human Hs578T cells at 10 to 20 uM by Western blot analysis; type: functional, cell-based; procedure, shortened: as §1
MCF7 = experiment: Cytotoxicity against human MCF7 cells assessed as cell survival at 10 to 20 uM by MTS assay; type: functional, cell-based
MDA-MB-453 = experiment: Cytotoxicity against human MDA-MB-453 cells assessed as cell survival at 10 to 20 uM by MTS assay; type: functional, cell-based
Hs-578T [9] = experiment: Induction of Hsp70 overexpression in human Hs578T cells at 10 to 20 uM by Western blot analysis; type: functional, cell-based; procedure, shortened: as §1

Structure (SMILES) | inhibition (Oryctolagus cuniculus) | inhibition (MDA-MB-231 [1]) | inhibition (LNCaP [2]) | inhibition (Hs-578T [3]) | Activity (LNCaP [4]) | Activity (HeLa) | Activity (MDA-MB-231 [5]) | Activity (Hs-578T [6]) | Activity (Hs-578T [7]) | Activity (Hs-578T [8]) | Activity (MCF7) | Activity (MDA-MB-453) | Activity (Hs-578T [9])
C=CCNC1=C2C[C@@H](C)C[C@H](OC)[C@H](O)[C@@H](C)/C=C(\C)[C@H](OC(N)=O)[C@@H](OC)/C=C\C=C(/C)C(=O)NC(=CC1=O)C2=O | Active | – | – | – | – | – | – | – | – | – | – | – | –
CC[C@H](C)/C=C(C)/C=C/C1=CC2=C(Cl)C(=O)[C@](C)(O)C(=O)C2=CO1 | Active | Active | Active | Active | – | – | – | – | – | – | – | – | –
CC[C@H](C)/C=C(C)/C=C/C1=CC2=C(Cl)C(=O)[C@](C)(OC(C)=O)C(=O)C2=CO1 | Active | – | – | – | inactive | inactive | inactive | Active | inactive | Active | inactive | inactive | Active
